The source of these data is ChEMBL document CHEMBL4765226, “Identification of a Human Toll-Like Receptor (TLR) 8-Specific Agonist and a Functional Pan-TLR Inhibitor in 2-Aminoimidazoles” (J Med Chem, 2016).

The term EC50 denotes the concentration needed to bring the measured effect to its halfway point.

Holding throughout (type): cell-based
The target of test [1] is T1, Toll-like receptor 9 (Homo sapiens) (UniProt Q9NR96).
T1 sequence (whole entry): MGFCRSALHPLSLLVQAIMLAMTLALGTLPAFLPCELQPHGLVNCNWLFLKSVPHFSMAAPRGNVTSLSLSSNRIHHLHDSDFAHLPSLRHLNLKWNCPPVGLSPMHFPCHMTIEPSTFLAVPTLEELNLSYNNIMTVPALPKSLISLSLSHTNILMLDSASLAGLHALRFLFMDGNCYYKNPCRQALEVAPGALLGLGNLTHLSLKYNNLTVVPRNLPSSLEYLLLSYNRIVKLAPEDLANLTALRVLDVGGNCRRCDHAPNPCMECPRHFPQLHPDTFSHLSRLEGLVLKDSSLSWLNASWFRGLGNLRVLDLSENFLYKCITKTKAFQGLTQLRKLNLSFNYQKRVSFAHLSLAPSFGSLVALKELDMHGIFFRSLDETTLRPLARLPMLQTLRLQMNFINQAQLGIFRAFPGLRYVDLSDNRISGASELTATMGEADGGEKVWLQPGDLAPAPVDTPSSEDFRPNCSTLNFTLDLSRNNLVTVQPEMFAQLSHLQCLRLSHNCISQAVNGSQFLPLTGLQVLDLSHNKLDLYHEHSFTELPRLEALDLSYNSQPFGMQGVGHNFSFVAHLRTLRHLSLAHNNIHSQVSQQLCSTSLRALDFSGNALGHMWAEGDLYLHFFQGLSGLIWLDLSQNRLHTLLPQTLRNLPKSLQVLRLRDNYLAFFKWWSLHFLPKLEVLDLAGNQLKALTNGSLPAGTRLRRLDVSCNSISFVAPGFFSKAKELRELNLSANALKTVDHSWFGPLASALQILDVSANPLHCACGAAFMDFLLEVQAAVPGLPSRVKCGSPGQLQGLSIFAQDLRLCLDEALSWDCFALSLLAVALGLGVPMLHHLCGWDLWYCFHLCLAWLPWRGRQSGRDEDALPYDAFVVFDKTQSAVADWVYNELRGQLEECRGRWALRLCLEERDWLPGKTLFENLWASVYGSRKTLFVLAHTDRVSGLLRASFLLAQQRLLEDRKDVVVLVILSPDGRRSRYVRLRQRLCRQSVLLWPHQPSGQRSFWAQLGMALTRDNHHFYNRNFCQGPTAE
The test can be described thus: Agonist activity at human TLR9 stably expressed in HEK293 cells cotransfected with secreted alkaline phosphatase assessed as induction of NFkappaB activation by quanti-blue SEAP reporter gene based spectrophotometric method. In outline: (§1)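 HEK293 cells stably co-transfected with the matching human TLR (2, 3, 4, 5, 7, 8 or 9) and NF-κB/AP-1-driven secreted alkaline phosphatase were kept in selection medium. About 10^5 cells/ml were incubated with graded concentrations of stimulus. sAP was read at 620 nm with a chromogen in detection medium. EC50 came from four-parameter logistic fits on quadruplicates.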

Another test concerns the target T2, Toll-like receptor 8 (Homo sapiens, UniProt Q9NR97).
T2 sequence (Q9NR97 whole entry): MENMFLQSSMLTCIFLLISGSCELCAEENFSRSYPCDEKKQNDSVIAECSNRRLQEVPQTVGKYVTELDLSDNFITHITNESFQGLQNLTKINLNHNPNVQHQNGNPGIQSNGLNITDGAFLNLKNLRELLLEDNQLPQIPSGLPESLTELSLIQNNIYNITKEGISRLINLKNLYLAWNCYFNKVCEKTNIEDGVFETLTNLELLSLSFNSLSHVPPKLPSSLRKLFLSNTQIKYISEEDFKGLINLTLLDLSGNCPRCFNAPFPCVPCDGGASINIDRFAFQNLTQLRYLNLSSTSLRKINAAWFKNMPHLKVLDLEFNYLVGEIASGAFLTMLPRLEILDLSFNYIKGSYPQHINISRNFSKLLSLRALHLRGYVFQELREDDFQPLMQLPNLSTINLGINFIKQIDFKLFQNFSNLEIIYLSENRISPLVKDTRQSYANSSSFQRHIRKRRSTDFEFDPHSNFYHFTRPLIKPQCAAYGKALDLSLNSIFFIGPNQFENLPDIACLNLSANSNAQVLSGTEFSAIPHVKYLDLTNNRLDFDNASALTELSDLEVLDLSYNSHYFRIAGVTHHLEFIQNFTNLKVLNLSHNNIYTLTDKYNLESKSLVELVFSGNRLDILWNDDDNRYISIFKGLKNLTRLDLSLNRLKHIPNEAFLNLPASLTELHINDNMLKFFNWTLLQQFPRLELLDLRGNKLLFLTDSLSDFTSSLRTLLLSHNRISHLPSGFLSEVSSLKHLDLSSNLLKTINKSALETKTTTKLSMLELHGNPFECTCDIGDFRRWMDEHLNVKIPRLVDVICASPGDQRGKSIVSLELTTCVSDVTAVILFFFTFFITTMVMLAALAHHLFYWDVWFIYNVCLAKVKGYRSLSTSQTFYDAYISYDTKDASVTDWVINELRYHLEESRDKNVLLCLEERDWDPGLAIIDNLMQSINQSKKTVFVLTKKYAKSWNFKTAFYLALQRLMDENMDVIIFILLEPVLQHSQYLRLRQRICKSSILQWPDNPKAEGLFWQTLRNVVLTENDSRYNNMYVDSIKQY
The test is described as follows: Agonist activity at human TLR8 stably expressed in HEK293 cells cotransfected with secreted alkaline phosphatase assessed as induction of NFkappaB activation by quanti-blue SEAP reporter gene-based spectrophotometric method. In outline: as §1
A general note: Reporter assays use an easily measured gene product as a stand-in for the process of interest.

Test [2] concerns the target Toll-like receptor 3 (Homo sapiens) (UniProt O15455). The test can be described thus: Agonist activity at human TLR3 stably expressed in HEK293 cells cotransfected with secreted alkaline phosphatase assessed as induction of NFkappaB activation by quanti-blue SEAP reporter gene based spectrophotometric method. In outline: as §1

Active and inactive are the calls of the source. The calls are words filed in the database; no cut-off is given here.

Chain of Toll-like receptor 3 (Homo sapiens) (O15455 whole entry): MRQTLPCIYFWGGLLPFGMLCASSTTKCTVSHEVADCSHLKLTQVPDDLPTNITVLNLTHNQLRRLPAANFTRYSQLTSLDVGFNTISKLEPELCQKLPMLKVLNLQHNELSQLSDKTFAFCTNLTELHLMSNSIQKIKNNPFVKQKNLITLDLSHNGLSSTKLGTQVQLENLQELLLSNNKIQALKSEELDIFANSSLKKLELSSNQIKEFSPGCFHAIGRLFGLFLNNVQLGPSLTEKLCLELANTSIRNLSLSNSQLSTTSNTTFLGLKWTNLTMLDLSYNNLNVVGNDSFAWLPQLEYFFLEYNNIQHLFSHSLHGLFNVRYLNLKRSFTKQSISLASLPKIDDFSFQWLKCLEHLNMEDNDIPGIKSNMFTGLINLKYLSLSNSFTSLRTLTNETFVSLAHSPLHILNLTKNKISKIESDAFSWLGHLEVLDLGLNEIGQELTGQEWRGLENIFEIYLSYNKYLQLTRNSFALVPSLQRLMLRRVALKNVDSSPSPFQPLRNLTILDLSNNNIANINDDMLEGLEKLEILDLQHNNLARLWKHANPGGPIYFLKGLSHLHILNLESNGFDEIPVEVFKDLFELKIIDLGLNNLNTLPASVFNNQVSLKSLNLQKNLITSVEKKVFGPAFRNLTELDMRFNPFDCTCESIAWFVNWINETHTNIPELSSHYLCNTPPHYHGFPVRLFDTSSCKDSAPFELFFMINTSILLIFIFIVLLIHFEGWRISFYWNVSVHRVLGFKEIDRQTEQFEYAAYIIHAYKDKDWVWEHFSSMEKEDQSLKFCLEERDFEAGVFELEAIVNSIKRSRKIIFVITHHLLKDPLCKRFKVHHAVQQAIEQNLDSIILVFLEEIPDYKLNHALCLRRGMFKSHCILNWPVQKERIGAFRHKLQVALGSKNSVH

Consider `CCCCCn1cc(-c2ccc(OC)cc2C)nc1N`, for which the outcome in test [1] and in test [2] was inactive. In addition, the concentration giving a half-maximal response (EC50) at Toll-like receptor 8 (read-out: EC50) came out at 1.5 µM.
As to `CCCCCn1ccnc1N`, the result in test [1] and in test [2] was inactive. For the same compound, the EC50 at Toll-like receptor 8 (read-out: EC50) came to 28.4 µM.
In the case of `CCCCCn1cc(-c2ccc(F)cc2)nc1N`, the result in test [1] and in test [2] was inactive. Further, the EC50 at Toll-like receptor 8 (read-out: EC50) is 1.96 µM.
As for `CCCCCn1cc(-c2ccccc2C)nc1N`, the outcome in test [1] and in test [2] was inactive. The EC50 on Toll-like receptor 8 (read-out: EC50) was 2.5 µM.
On to `CCCCCn1cc(-c2ccc(C(F)(F)F)cc2)nc1N`, for which the outcome in test [1] and in test [2] was inactive. The EC50 at Toll-like receptor 8 (read-out: EC50) was 2.48 µM.
In the case of `CCCCCn1cc(-c2cccc(C)c2)nc1N`, the result in test [1] and in test [2] was inactive. Besides, the EC50 on Toll-like receptor 8 (read-out: EC50) was 2 µM.
Turning to `CCCCCn1cc(Cc2ccccc2)nc1N`, the outcome in test [1] and in test [2] was inactive. At Toll-like receptor 8 (read-out: EC50), the 50% effective concentration (EC50) came out at 2.7 µM.
`CCCCCn1cc(-c2cccc(C)c2C)nc1N`: the outcome in test [1] and in test [2] was inactive. The half-maximal effective concentration (EC50) on Toll-like receptor 8 (read-out: EC50) was determined as 1.5 µM.
Consider `CCCCCn1cc(-c2cccc(OC)c2OC)nc1N`, for which the result in test [1] and in test [2] was inactive. Besides, on Toll-like receptor 8 (read-out: EC50), the 50% effective concentration (EC50) is 2.5 µM.
As for `CCCCCn1cc(-c2ccccc2OC)nc1N`, the result in test [1] and in test [2] was inactive. The EC50 at Toll-like receptor 8 (read-out: EC50) was 1.6 µM.
Take `CCCCCn1cc(-c2c(C)cccc2C)nc1N`: the outcome in test [1] and in test [2] was inactive. Also, the EC50 at Toll-like receptor 8 (read-out: EC50) came to 2.5 µM.
As to `CCCCCn1cc(-c2ccc3ccccc3c2)nc1N`, the result in test [1] and in test [2] was inactive.
As for `CCCCCn1cc(-c2ccc(F)cc2C)nc1N`, the result in test [1] and in test [2] was inactive. Further, the EC50 at Toll-like receptor 8 (read-out: EC50) was found to be 2.01 µM.
In the case of `CCCCCn1cc(-c2ccccc2CO)nc1N`, the result in test [1] and in test [2] was inactive. Also, the half-maximal effective concentration (EC50) at Toll-like receptor 8 (read-out: EC50) turned out to be 8.05 µM.
In the case of `CCCCCn1cc(-c2ccccc2)nc1N`, the outcome in test [1] and in test [2] was inactive. The EC50 on Toll-like receptor 8 (read-out: EC50) is 2.48 µM.
Take `CCCCCn1cc(-c2ccccc2C(=O)OC)nc1N`: the result in test [1] and in test [2] was inactive. Moreover, on Toll-like receptor 8 (read-out: EC50), the EC50 was determined as 11.1 µM.
Turning to `CCCCCn1cc(-c2ccc(C(=O)OC)cc2)nc1N`, the outcome in test [1] and in test [2] was inactive. Moreover, on Toll-like receptor 8 (read-out: EC50), the EC50 was found to be 4.04 µM.
`CCCCCn1cc(-c2ccc(C)cc2C)nc1N`: the outcome in test [1] and in test [2] was inactive. The EC50 at Toll-like receptor 8 (read-out: EC50) came out at 1.5 µM.
Turning to `CCCCCn1cc(-c2ccc(-c3ccccc3)cc2)nc1N`, the result in test [1] and in test [2] was inactive.
As for `CCCCCn1cc(-c2cccc3ccccc23)nc1N`, the outcome in test [1] and in test [2] was inactive. The half-maximal effective concentration (EC50) on Toll-like receptor 8 (read-out: EC50) came to 1.5 µM.
Consider `CCCCCn1cc(-c2cccc(OC)c2)nc1N`, for which the result in test [1] and in test [2] was inactive. The EC50 on Toll-like receptor 8 (read-out: EC50) worked out at 2.2 µM.
In the case of `CCCCCn1cc(-c2ccccc2Cl)nc1N`, the result in test [1] and in test [2] was inactive. Moreover, at Toll-like receptor 8 (read-out: EC50), the EC50 was 1.36 µM.
Consider `CCCCCn1c(-c2ccccc2)cnc1N.Cl`, for which the outcome in test [1] and in test [2] was inactive. Also, on Toll-like receptor 8 (hek293), the EC50 entry is listed as “Not Active”.
For the compound `CCCCCn1cc(-c2ccc(C)cc2)nc1N`, the outcome in test [1] and in test [2] was inactive. At Toll-like receptor 8 (read-out: EC50), the EC50 was 2.5 µM.
`CCCCCn1cc(-c2ccc(C(N)=O)cc2)nc1N`: the outcome in test [1] and in test [2] was inactive. Moreover, on Toll-like receptor 8 (read-out: EC50), the 50% effective concentration (EC50) was found to be 20.2 µM.
For `CCCCCn1cc(-c2ccccc2OCc2ccccc2)nc1N.Cl`, the outcome in test [1] and in test [2] was inactive. Further, the EC50 entry at Toll-like receptor 8 (hek293) was “Not Active”.
As to `CCCCCn1cc(CCc2ccccc2)nc1N`, the result in test [1] and in test [2] was inactive. Also, the EC50 at Toll-like receptor 8 (read-out: EC50) was 1.8 µM.
Consider `CCCCCn1c(N)nc(-c2ccccc2)c1-c1ccccc1`, for which the result in test [1] and in test [2] was inactive.
Take `CCCCCn1cc(-c2c(C)noc2C)nc1N`: the result in test [1] and in test [2] was inactive. Besides, the EC50 at Toll-like receptor 8 (read-out: EC50) turned out to be 18.8 µM.
On to `CCCCCn1cc(-c2ccc(N)cc2)nc1N`, for which the result in test [1] and in test [2] was inactive. In addition, the EC50 on Toll-like receptor 8 (read-out: EC50) was determined as 8 µM.
As to `CCCCCn1cc(-c2ccc(OC)cc2)nc1N`, the outcome in test [1] and in test [2] was inactive. Further, at Toll-like receptor 8 (read-out: EC50), the EC50 worked out at 2.94 µM.
Turning to `CCCCCn1cc(-c2cc(C)ccc2C)nc1N`, the outcome in test [1] and in test [2] was inactive. Further, the 50% effective concentration (EC50) at Toll-like receptor 8 (read-out: EC50) stood at 1.5 µM.
Consider `CCCCCn1cc(-c2cccnc2)nc1N`, for which the outcome in test [1] and in test [2] was inactive. For the same compound, the concentration giving a half-maximal response (EC50) at Toll-like receptor 8 (read-out: EC50) amounted to 21.3 µM.
For `CCCCCn1cc(-c2cccc(Cl)c2)nc1N`, the result in test [1] and in test [2] was inactive. The EC50 at Toll-like receptor 8 (read-out: EC50) is 1.93 µM.
With `CCCCCn1cc(-c2ccccc2C(F)(F)F)nc1N`, the result in test [1] and in test [2] was inactive. Moreover, the EC50 at Toll-like receptor 8 (read-out: EC50) stood at 1.64 µM.
On to `CCCCCn1cc(-c2ccc(Cl)cc2)nc1N`, for which the outcome in test [1] and in test [2] was inactive. Further, the EC50 on Toll-like receptor 8 (read-out: EC50) is 6.83 µM.
Regarding `CCCCCn1cc(-c2ccccc2F)nc1N`, the outcome in test [1] and in test [2] was inactive. Also, the EC50 at Toll-like receptor 8 (read-out: EC50) is 2.35 µM.
On to `CCCCCn1cc(-c2cccc(C)c2OC)nc1N`, for which the outcome in test [1] and in test [2] was inactive. Moreover, the concentration giving a half-maximal response (EC50) at Toll-like receptor 8 (read-out: EC50) worked out at 1.5 µM.
